Shown are actives, neighbours in structure and some others; about 2.3% of the full set was active somewhere.
TRPC6 act: mouse TRPC6 channel activators, primary screen, cell-based, HEK293, membrane potential dye | Short transient receptor potential channel 6 (Mus musculus), Q61143 | HEK293-TRPC6 membrane potential dye fluorescence; stronger effect = higher value | B-score at 10 µM | 310,000 tested, 0.13% active | AID 2550, 2010;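 active = B-score of the integrated fluorescence ratio above library mean plus 3 SD, and starting fluorescence ratio within library mean plus 5 SD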;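 also: higher score means more depolarization so channel activation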
TRPC4 inh: inhibitors of mouse TRPC4 channel, primary screen, Fluo4 calcium, HEK293 TRPC4beta/mu-opioid cells. Short transient receptor potential channel 4 (Mus musculus), Q9QUQ5. DAMGO-evoked Fluo4 calcium flux; stronger effect = lower value. B-score at 10 µM. 300,000 tested, 0.39% active. AID 2247, 2010;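 active = B-score over 3 SD under the library average, no early fluorescence shift, positive overall ratio signal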
Target sequence (Q9QUQ5 whole entry, looked up): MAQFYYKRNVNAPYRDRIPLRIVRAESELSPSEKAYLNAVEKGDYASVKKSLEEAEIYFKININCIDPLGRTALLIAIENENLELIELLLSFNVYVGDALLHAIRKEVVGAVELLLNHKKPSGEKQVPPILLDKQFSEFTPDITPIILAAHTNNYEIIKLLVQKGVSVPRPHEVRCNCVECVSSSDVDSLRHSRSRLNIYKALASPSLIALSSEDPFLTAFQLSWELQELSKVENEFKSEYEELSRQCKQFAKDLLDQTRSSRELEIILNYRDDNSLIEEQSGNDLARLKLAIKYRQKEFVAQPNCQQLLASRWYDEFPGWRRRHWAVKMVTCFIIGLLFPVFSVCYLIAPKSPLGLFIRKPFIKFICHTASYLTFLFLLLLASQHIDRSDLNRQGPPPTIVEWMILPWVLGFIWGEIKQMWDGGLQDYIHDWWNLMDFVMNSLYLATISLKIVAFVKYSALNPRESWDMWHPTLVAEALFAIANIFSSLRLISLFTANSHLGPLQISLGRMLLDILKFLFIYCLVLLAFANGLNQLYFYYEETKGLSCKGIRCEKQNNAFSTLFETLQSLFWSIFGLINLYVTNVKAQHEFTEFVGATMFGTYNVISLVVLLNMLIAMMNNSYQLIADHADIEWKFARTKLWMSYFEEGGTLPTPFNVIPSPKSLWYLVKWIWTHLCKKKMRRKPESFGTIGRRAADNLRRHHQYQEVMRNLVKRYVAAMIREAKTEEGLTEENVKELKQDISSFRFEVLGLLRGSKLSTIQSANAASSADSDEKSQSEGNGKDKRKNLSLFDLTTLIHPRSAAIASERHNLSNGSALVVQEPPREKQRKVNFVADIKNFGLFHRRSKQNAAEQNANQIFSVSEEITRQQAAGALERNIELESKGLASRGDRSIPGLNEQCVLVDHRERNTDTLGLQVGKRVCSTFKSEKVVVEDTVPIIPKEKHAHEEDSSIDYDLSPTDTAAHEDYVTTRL
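Signal: kinetic Fluo4 fluorescence imaging of calcium influx. Material: stable TRPC4beta/mu-opioid receptor HEK293 cells. Probe or stimulus: DAMGO in two steps, submaximal then maximal.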
TRPC4 PAM: positive allosteric modulators of TRPC4, primary screen, cell-based, mouse TRPC4beta, HEK293 mu-opioid, Fluo-4 calcium; 310,000 tested, 0.42% active; DAMGO EC20, Fluo-4 Ca2+ flux; stronger effect = higher value; B-score at 10 µM; Short transient receptor potential channel 4 (Mus musculus), Q9QUQ5; AID 2227, 2009;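 active = B-score of calcium response area above 5 SD of library B-scores, with initial fluorescence ratio within 5 SD of library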;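 also: B-score of integrated fluorescence ratio over time as area under calcium response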
TRPC4 act: activators of mouse TRPC4 channel, primary screen, Fluo4 calcium, HEK293 TRPC4beta/mu-opioid cells; Short transient receptor potential channel 4 (Mus musculus), Q9QUQ5; Fluo4 calcium fluorescence; stronger effect = higher value; B-score at 10 µM; 310,000 tested, 0.49% active;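 active = B-score above 5 SD of library B-scores, and initial fluorescence ratio not above library mean plus 5 SD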;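 also: positive B-score marks a calcium rise read as TRPC4 activation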
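Assay system: HEK293 cells stably co-expressing mouse TRPC4beta and mu-opioid receptor / Timing: Fluo4 dye loading 45 min at room temperature, 110 s recording / Signal: Fluo4 calcium-sensitive dye fluorescence, kinetic, 1 Hz baseline / Read-out: integrated baseline-normalised fluorescence ratio, converted to per-well B score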
TRPC6 inh: mouse TRPC6 channel inhibitors, primary screen, cell-based, HEK293, membrane potential dye; Short transient receptor potential channel 6 (Mus musculus), Q61143; ACh-evoked depolarization; stronger effect = lower value; B-score at 10 µM; 310,000 tested, 1.1% active;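 active = B-score under library mean minus 3 SD, initial fluorescence not abnormally high, positive integrated signal ratio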;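 also: B-score derived from integrated fluorescence ratio over the kinetic read; more negative B-score means stronger inhibition of depolarization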
HEK293 TRPC6 ctr: parental HEK293 membrane potential modulation, confirmation, counter-screen for TRPC6 modulator project, cell-based; shares compounds with TRPC6 inh; membrane potential dye fluorescence; membrane potential signal change, % at 10 µM; 2,400 tested, 51% active; AID 488924, 2010;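 active = membrane potential signal moves up or down beyond 5 SD from buffer-only wells, on both duplicate plates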
HEK293 MPD ctr 2: second counter-screen for TRPC6 modulators: effect in parental HEK293 cells; shares compounds with TRPC6 inh; membrane potential dye fluorescence; after compound, maximal acetylcholine stimulation; inhibition, % at 10 µM; 2,400 tested, 14% active;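 active = membrane potential signal drops by more than 5 SD from the mean control signal, in both duplicate plates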;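 also: plate controls were acetylcholine ECmax control wells for no effect and buffer only wells for full effect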
TRPC4/MOR mod: TRPC4 modulation by TRPC6 hit compounds, confirmation, selectivity assay for TRPC6 modulator project, cell-based, HEK293 TRPC4/mu-opioid, membrane potential dye, mouse. 2,400 tested, 69% active. percent change from control (negative = decrease, positive = increase), % at 10 µM. shares compounds with TRPC6 inh. membrane potential fluorescence. AID 488927, 2010;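 active = membrane potential signal moved up or down beyond 5 SD of buffer control wells, in both duplicate plates, actives on both sides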;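 also: plate controls were assay buffer wells for no effect and DAMGO maximal-effect wells for full effect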
TRPC4 ctr inh 2: second check of whether TRPC6 modulators also affect mouse TRPC4 | shares compounds with TRPC6 inh | HEK293 TRPC4/mu-opioid, membrane potential dye fluorescence; stimulated with maximal-effect DAMGO | inhibition, % at 10 µM | 2,400 tested, 55% active | AID 488928;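 active = drop in membrane potential signal beyond 5 SD of the control wells in both duplicate plates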;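 also: TRPC4 counter screen for TRPC6 hits run under conditions tuned for TRPC6 not TRPC4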
TRPC6 block conf: mouse TRPC6 channel inhibitors, confirmation, HEK293 cells, membrane potential dye, duplicate; shares compounds with TRPC6 inh; ACh-evoked depolarization; inhibition, % at 10 µM; 3,300 tested, 43% active; AID 488960, 2010;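 active = fluorescence ratio falls more than 5 SD below the full-stimulation control mean, in both duplicate runs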;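 also: integrated fluorescence ratio of peak minus minimum over baseline after agonist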
TRPC6 act conf: mouse TRPC6 channel activators, confirmation, HEK293 cells, membrane potential dye, duplicate | shares compounds with TRPC6 inh | HEK293-TRPC6 membrane potential dye fluorescence, FDSS | activation, % at 10 µM | 2,800 tested, 11% active | AID 488961, 2010;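 active = ratio signal rise beyond 5 SD above unstimulated control wells' mean, seen in both duplicate runs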;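 also: plate controls were buffer EC0 wells for no effect and acetylcholine ECmax response for full effect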
* hit, by the source's call; i = inactive; / = no result given.

SMILES | TRPC6 act | TRPC4 inh | TRPC4 PAM | TRPC4 act | TRPC6 inh | HEK293 TRPC6 ctr | HEK293 MPD ctr 2 | TRPC4/MOR mod | TRPC4 ctr inh 2 | TRPC6 block conf | TRPC6 act conf
OCCNc1c2ccccc2nc2ccccc12 | i | i | i | i | -9.52* | -233.0%* | i | -37.5%* | 46.0%* | 56.0%* | i
Cc1cc(C)n(C(=O)c2sc3cc(F)ccc3c2Cl)n1 | i | i | i | i | i | / | / | / | / | / | /
NS(=O)(=O)c1ccc(CNc2nc(-c3cccnc3)nc3ccccc23)cc1 | i | i | i | i | i | / | / | / | / | / | /
O=C(c1ccc([N+](=O)[O-])cc1)N1CCN(c2ncccn2)CC1 | i | i | i | i | i | / | / | / | / | / | /
CCc1ccc(-n2cnc3cc(C(=O)NCC(OC)OC)ccc32)cc1 | i | i | i | i | i | / | / | / | / | / | /
CCN1CCc2c(OCc3ccccc3)cccc2C1=O | i | i | i | i | -5.6* | 125.5%* | i | 21.0%* | i | i | /
CCOC(=O)c1cc(C)n(-c2c(C)n(C)n(-c3ccccc3)c2=O)c1C | i | i | i | i | -6* | i | i | i | i | i | i
O=Cc1ccc2ccc3cccnc3c2n1 | i | i | i | i | -9.85* | -386.0%* | 95.0%* | -60.0%* | 68.5%* | 78.5%* | i
CCCN(CCC)c1nc(-c2ccccn2)nc2ccccc12 | i | i | i | i | -5.55* | i | 77.5%* | i | 67.5%* | 76.0%* | i
CN(C)CCCN(C(=O)c1ccc(Cl)s1)c1nc2cc3c(cc2s1)OCO3 | i | i | i | 100* | -6.09* | i | i | -21.5%* | 84.5%* | 48.0%* | i
O=C(OC1CCN(c2ncc(C(F)(F)F)cc2Cl)CC1)c1ccccc1 | i | i | i | i | i | / | / | / | / | / | /
CCOc1ccccc1N1CCN(S(=O)(=O)c2ccc(F)c(F)c2)CC1 | i | i | i | i | i | / | / | / | / | / | /
CCOC(=O)c1ccc2nc(C)cc(Nc3cccc(C(=O)O)c3)c2c1 | i | i | i | i | i | / | / | / | / | / | /
C=CCc1cc(Cl)ccc1OCCN(C)C | i | / | i | i | -5* | i | i | 8.0%* | i | i | i
COc1cc(/C=C2\C(=O)ON=C2c2ccccc2)cc(Br)c1O | 16* | i | i | i | i | 906.0%* | i | 74.5%* | i | i | 148.0%*

Screening results (PubChem BioAssay)
